Data as given in ChEMBL document CHEMBL1137398, “Synthesis and immunobiological activity of an original series of acyclic lipid a mimics based on a pseudodipeptide backbone” (J Med Chem, 2006).
Converted amounts (≈) assume the structure as drawn. The source made the active and inactive calls. No cut-off for these calls is given here.

Legend:
[1] = tested on: Oryctolagus cuniculus; test: Induction of pyrogenicity in rabbit assessed as increase in temperature at 0.01 mg/kg, iv; type: functional, organism-based; design: dose 0.01 mg/kg
Outline: (§1)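 Rabbit pyrogenicity test, iv injection, with water as control. Read-out is the summed temperature rise in three rabbits (°C), scored pass, inconclusive or fail.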

[2] = tested on: Macrophage; test: Induction of NO production in murine macrophage; type: functional, cell-based; conditions: Mus musculus
Outline: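 Bone-marrow macrophages from six-week-old male C57BL/6 mice, differentiated 8 d in DMEM with 20% horse serum and 30% L929 supernatant. Then set to 700 000 cells/mL in DMEM with 5% FCS. Serially diluted compounds were incubated with cells in triplicate for 22 h at 37 °C, 8% CO₂. Supernatant nitrite measured by Griess reaction at 562 nm (reference 690 nm) against a standard curve. Reported as mean ± SD dose-response.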

[3] = tested on: PBMC; test: Antagonist effect on LPS-induced IL6 production in human PBMC at 2 ug/mL; type: functional, cell-based
Outline: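 Human PBMC from healthy donor buffy coat, isolated on Ficoll (1.077 g/mL). Cultured at 1 × 10⁶ viable cells/well in RPMI-1640 with 10% FCS, penicillin/streptomycin and L-glutamine. Pre-incubated 90 min at 37 °C, 5% CO₂ with compound at final 0.02, 0.2, 2 or 20 µg/mL. E. coli LPS (055:B5) then added at 0.01 µg/mL. After 24 h, supernatant IL-6 measured by ELISA.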

[4] = tested on: Limulus; test: Endotoxicity against horseshoe crab blood at 0.1 mg/mL by LAL chromogenic assay; type: toxicity, organism-based; conditions: limulus polyphemus
Outline: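 LAL chromogenic endotoxin assay with compound at 0.1 mg/mL. Average of three independent experiments.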

[5] = tested on: Oryctolagus cuniculus; test: Induction of pyrogenicity in rabbit assessed as increase in temperature at 0.001 mg/kg, iv; type: functional, organism-based; design: dose 0.001 mg/kg; outline: as §1
[6] = tested on: PBMC; test: Induction of IL6 production in human PBMC at 20 ug/ml relative to LPS; type: functional, cell-based
Outline: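 Human PBMC isolated on Ficoll from donor buffy coat. Cultured at 1 × 10⁶ viable cells/well in RPMI-1640 with 10% FCS and antibiotics. Incubated at 37 °C, 5% CO₂ with compound at final 20 µg/mL. Controls were medium alone and E. coli LPS (055:B5). Supernatant harvested at 24 h and IL-6 measured by ELISA; detection limit 10 pg/mL.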

[7] = tested on: Oryctolagus cuniculus; test: Induction of pyrogenicity in rabbit assessed as increase in temperature at 0.1 mg/kg, iv; type: functional, organism-based; design: dose 0.1 mg/kg; outline: as §1

In the case of `CCCCCCCCCCCC(=O)O[C@H](CCCCCCCCCCC)CC(=O)NC(CCOP(=O)(O)O)C(=O)NCCC[C@H](COP(=O)(O)O)NC(=O)C[C@H](O)CCCCCCCCCCC` (mixture of isomers), the Activity [1] is reported as “inactive”, the EC50 [2] is reported as 0.083 mg/L and the Activity [3] is reported as “Active”. For the same molecule, the Activity [4] was 874 EU/ml, the Activity [5] was “inactive” and the Activity [6] was “inactive”.

For `CCCCCCCCCCCC(=O)O[C@H](CCCCCCCCCCC)CC(=O)N[C@@H](CCOP(=O)(O)O)C(=O)NCCC[C@H](COP(=O)(O)O)NC(=O)C[C@H](O)CCCCCCCCCCC`, the EC50 [2] was 0.15 mg/L (≈ 0.148 µM), the Activity [3] was “Active” and the Activity [4] was 240 EU/ml. For the same molecule, the Activity [6] was “inactive”.

With `CCCCCCCCCCCC(=O)O[C@H](CCCCCCCCCCC)CC(=O)N[C@H](CCOP(=O)(O)O)C(=O)NCCC[C@H](CO)NC(=O)C[C@H](O)CCCCCCCCCCC` the EC50 [2] was 1.85 mg/L (≈ 1.98 µM), the Activity [3] was “inactive” and the Activity [4] was 14257 EU/ml.

`CCCCCCCCCCCC(=O)O[C@H](CCCCCCCCCCC)CC(=O)NC(CCOP(=O)(O)O)C(=O)NCCC[C@H](CO)NC(=O)C[C@H](O)CCCCCCCCCCC` (mixture of isomers) was tested, and the Activity [7] was “Active”, the Activity [1] was “inactive” and the EC50 [2] was 3.53 mg/L. For the same molecule, the Activity [3] was “inactive”, the Activity [4] was 16238 EU/ml and the Activity [5] was “inactive”.

In the case of `CCCCCCCCCCCC(=O)O[C@H](CCCCCCCCCCC)CC(=O)N[C@@H](CCOP(=O)(O)O)C(=O)NCCC[C@H](CO)NC(=O)C[C@H](O)CCCCCCCCCCC`, the EC50 [2] is reported as 6.86 mg/L (≈ 7.34 µM), the Activity [3] is reported as “inactive” and the Activity [4] is reported as 9320 EU/ml.

With `CCCCCCCCCCCC(=O)O[C@H](CCCCCCCCCCC)CC(=O)N[C@H]1[C@H](OC[C@H]2O[C@H](OP(=O)(O)O)[C@H](NC(=O)C[C@H](O)CCCCCCCCCCC)[C@@H](O)[C@@H]2O)O[C@H](CO)[C@@H](OP(=O)(O)O)[C@@H]1O` [DEFOSLIMOD] the EC50 [2] was 0.025 mg/L (≈ 0.022 µM).

With `CCCCCCCCCCCC(=O)O[C@H](CCCCCCCCCCC)CC(=O)N[C@H](CCOP(=O)(O)O)C(=O)NCCC[C@H](COP(=O)(O)O)NC(=O)C[C@H](O)CCCCCCCCCCC` the EC50 [2] was 0.55 mg/L (≈ 0.542 µM), the Activity [3] was “Active” and the Activity [4] was 1072 EU/ml. For the same molecule, the Activity [6] was “inactive”.
